Each block holds one compound with its values, some of them ahead of it.
Key:
Test in all cases: two-electrode voltage clamp, Xenopus oocytes
Type in all cases: cell-based
[1] = molecular target: T1, LsRDLR (Laodelphax striatellus RDL GABA receptor) (Laodelphax striatellus, UniProt Q0ECT5, F128Y/Y91F)
T1 sequence (Q0ECT5 23-487 Y91F/F128Y): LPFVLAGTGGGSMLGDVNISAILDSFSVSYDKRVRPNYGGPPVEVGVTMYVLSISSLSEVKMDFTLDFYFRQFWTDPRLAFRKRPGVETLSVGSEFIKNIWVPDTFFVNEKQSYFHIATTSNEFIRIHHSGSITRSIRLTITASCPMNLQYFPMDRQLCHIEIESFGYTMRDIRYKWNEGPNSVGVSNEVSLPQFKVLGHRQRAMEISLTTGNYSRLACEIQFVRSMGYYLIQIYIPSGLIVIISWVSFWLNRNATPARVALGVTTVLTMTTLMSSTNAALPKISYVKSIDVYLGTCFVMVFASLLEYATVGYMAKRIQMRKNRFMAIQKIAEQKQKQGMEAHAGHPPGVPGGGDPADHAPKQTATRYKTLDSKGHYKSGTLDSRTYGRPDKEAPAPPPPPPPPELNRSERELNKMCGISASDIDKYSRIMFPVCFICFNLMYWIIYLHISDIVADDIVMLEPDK
Procedure, shortened: (§1)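 WT or site-directed mutant LsRDL cRNA (5 ng) injected into defolliculated Xenopus oocytes, which were then held 48 hr at 16°C in SOS (pH 7.6). Clamped at −80 mV, perfused with SOS at 18–20°C. GABA applied for 3 sec at 30–60 sec intervals. EC50 from a four-parameter variable-slope logistic fit; ≥6 oocytes from ≥2 frogs; mean±S.D.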

[2] = molecular target: T2, LsRDLR (Laodelphax striatellus RDL GABA receptor) (Laodelphax striatellus, UniProt Q0ECT5, F128Y/F95S)
T2 sequence (Q0ECT5 23-487 F95S/F128Y): T1 sequence (Q0ECT5 23-487 Y91F/F128Y)
Procedure, shortened: as §1

[3] = molecular target: T3, LsRDLR (Laodelphax striatellus RDL GABA receptor) (Laodelphax striatellus, UniProt Q0ECT5)
T3 sequence (Q0ECT5 23-487): T1 sequence (Q0ECT5 23-487 Y91F/F128Y)
Procedure, shortened: as §1

[4] = molecular target: T4, LsRDLR (Laodelphax striatellus RDL GABA receptor) (Laodelphax striatellus, UniProt Q0ECT5, F95S/Y91F)
T4 sequence (Q0ECT5 23-487 Y91F/F95S): T1 sequence (Q0ECT5 23-487 Y91F/F128Y)
Procedure, shortened: as §1

[5] = molecular target: T5, LsRDLR (Laodelphax striatellus RDL GABA receptor) (Laodelphax striatellus, UniProt Q0ECT5, Y91F)
T5 sequence (Q0ECT5 23-487 Y91F): T1 sequence (Q0ECT5 23-487 Y91F/F128Y)
Procedure, shortened: as §1

[6] = molecular target: T6, LsRDLR (Laodelphax striatellus RDL GABA receptor) (Laodelphax striatellus, UniProt Q0ECT5, F95S)
T6 sequence (Q0ECT5 23-487 F95S): T1 sequence (Q0ECT5 23-487 Y91F/F128Y)
Procedure, shortened: as §1

[7] = molecular target: T7, LsRDLR (Laodelphax striatellus RDL GABA receptor) (Laodelphax striatellus, UniProt Q0ECT5, F128Y/F95S/Y91F)
T7 sequence (Q0ECT5 23-487 Y91F/F95S/F128Y): T1 sequence (Q0ECT5 23-487 Y91F/F128Y)
Procedure, shortened: as §1

[8] = molecular target: T8, LsRDLR (Laodelphax striatellus RDL GABA receptor) (Laodelphax striatellus, UniProt Q0ECT5, F128Y)
T8 sequence (Q0ECT5 23-487 F128Y): T1 sequence (Q0ECT5 23-487 Y91F/F128Y)
Procedure, shortened: as §1

[9] = molecular target: T3, LsRDLR (Laodelphax striatellus RDL GABA receptor); details: read-out: % of control GABA response remaining at 30 μM gabazine

SMILES: NCCCC(=O)O [GABA]
EC50 [1]: 37.3 ± 11.8 µM | EC50 [2]: 25.6 ± 11.9 µM | EC50 [3]: 6.83 ± 3.74 µM | EC50 [4]: 63.2 ± 23.8 µM | EC50 [5]: 131 ± 45 µM | EC50 [6]: 4.08 ± 1.31 µM | EC50 [7]: 15.4 ± 3.7 µM | EC50 [8]: 43.7 ± 10.2 µM

remaining activity at 30 µM [9]: 77.8 ± 8%
SMILES: COc1ccc(-c2ccc(=N)n(CCCC(=O)O)n2)cc1 [gabazine, 2-(3-carboxypropyl)-6-(4-methoxyphenyl)-2,3-dihydropyridazin-3-iminium bromide]

— publication PMC9184248 (Journal of Pesticide Science, 2022)
